Compound activity as filed in PubChem BioAssay.
CSC inhib = cancer stem cell viability inhibitors, primary screen, luminescence; inhibition, % at 7.5 µM; actives 1.1% (n = 300,000); cancer stem cell-like cells viability; in the data active = inhibition above about 75%; tested in HMLE shEcad cells
T cruzi repl = inhibitors of intracellular T. cruzi growth, primary screen, luminescence, NIH3T3 host cells; AID 1885, 2009; inhibition, % (concentration not given with the values); T. cruzi beta-gal in NIH3T3, 90 h; actives 1.4% (n = 300,000);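 active = mean inhibition across valid replicates above about 55%, limit read from the data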;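 also: signal also drops with host cell toxicity which is not excluded here; 0% = plate median of DMSO wells and 100% = zero luminescence signal; higher percent means less beta-gal luminescence so fewer parasites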
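compound dosing = single 50 nL compound addition per well in DMSO | material = NIH/3T3 host cells with β-galactosidase reporter T. cruzi | input = 5,000 host fibroblasts per well | timing = ≥90 h infection period, 3 h prior cell attachment | read-out basis = percent inhibition of parasite-derived β-gal signal | detection = GalScreen β-gal luminescence, detergent lysis, 60 min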
Beta cell apopt = inhibitors of cytokine-induced beta cell apoptosis, primary screen, luminescence | actives 0.8% (n = 300,000) | protection from apoptosis, % (no concentration beside the values) | INS-1E cytokine-induced death, ATP luminescence, 48 h; percent of positive-control rescue, neutral wells zero;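 active = Every replicate reaches about 75%, or at least half do and their mean reaches it too, limit read from the data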;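 also: 0% = cytokine-treated negative control wells and 100% = positive control rescue; higher means more ATP so stronger rescue from cytokine killing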
Mdm2-MdmX inh = inhibitors of human Mdm2-MdmX association, primary screen, cell-based, luminescence, split luciferase, SaOS-2, uHTS; actives 3% (n = 330,000); Protein Mdm4 (Homo sapiens) + E3 ubiquitin-protein ligase Mdm2 (Homo sapiens), …; inhibition, % at 8 µM; SaOS-2 split-luciferase Mdm2/MdmX complementation;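 active = inhibition of at least 50% at 8 µM in the primary screen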
Target sequence (O15151 whole entry, looked up): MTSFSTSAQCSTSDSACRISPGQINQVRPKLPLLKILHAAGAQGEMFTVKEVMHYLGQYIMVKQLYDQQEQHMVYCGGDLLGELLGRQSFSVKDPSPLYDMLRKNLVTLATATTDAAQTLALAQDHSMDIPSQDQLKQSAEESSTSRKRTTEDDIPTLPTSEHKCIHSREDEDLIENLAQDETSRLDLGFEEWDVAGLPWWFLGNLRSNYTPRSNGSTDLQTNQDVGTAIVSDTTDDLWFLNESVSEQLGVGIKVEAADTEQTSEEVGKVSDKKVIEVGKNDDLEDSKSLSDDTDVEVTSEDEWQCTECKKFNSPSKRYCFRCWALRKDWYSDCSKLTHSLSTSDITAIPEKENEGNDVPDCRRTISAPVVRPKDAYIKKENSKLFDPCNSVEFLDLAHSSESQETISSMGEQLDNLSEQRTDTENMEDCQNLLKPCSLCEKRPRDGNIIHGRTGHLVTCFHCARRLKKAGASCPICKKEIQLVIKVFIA
Target sequence (Q00987 whole entry, looked up): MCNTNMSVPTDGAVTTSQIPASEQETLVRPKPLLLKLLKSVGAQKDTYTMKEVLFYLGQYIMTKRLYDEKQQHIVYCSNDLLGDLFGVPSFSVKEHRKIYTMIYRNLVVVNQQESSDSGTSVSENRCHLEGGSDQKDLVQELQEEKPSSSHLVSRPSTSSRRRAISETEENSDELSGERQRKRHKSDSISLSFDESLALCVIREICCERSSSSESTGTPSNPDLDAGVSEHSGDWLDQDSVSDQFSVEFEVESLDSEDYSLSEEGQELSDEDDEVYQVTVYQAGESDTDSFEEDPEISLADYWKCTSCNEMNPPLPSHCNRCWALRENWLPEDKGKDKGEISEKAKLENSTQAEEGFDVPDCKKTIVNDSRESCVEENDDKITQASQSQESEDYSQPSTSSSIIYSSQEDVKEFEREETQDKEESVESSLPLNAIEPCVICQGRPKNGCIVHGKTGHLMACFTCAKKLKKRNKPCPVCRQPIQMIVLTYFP
NLRP3 yeast inh = NALP3 inflammasome inhibitors in reconstituted yeast, primary screen, luminescence, uHTS | Yeast reconstituted NLRP3/ASC/caspase-1, beta-gal luminescence, 24 h | inhibition, % at 10 µM | actives 0.39% (n = 330,000);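 active = inhibition of 50% or more; inactive = inhibition below 50%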;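 also: plate controls were induced DMSO wells for no effect and uninduced yeast grown without galactose for full effect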
Calb FLC = C. albicans growth inhibition with fluconazole, primary screen, CaCi-2 strain, Alamar Blue fluorescence; C. albicans CaCi-2 (fluconazole-resistant clinical isolate) + fluconazole, 48 h; growth inhibition, % (test concentration not listed); actives 0.57% (n = 300,000); AID 1979, 2009;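 active = growth inhibition above about 58% in most replicates, limit read from the data, passing the limit was not always enough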;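 also: all wells also contain fluconazole at 8 µg/ml as a sub-toxic cotreatment; 0% = median of DMSO wells and 100% = median of geldanamycin control wells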
The depositor's hits bear a star; nt = not tested or not shown. Only some compounds are listed: those with a hit (about 5.3% of all), similar ones and a draw of the others.

SMILES | CSC inhib | T cruzi repl | Beta cell apopt | Mdm2-MdmX inh | NLRP3 yeast inh | Calb FLC
CCCCCCc1ccc(N2C[C@H](Cc3ccccc3)[C@@H](CC(=O)NCc3ccc(OC)cc3)C2=O)cc1 | 64 | -8 | 100* | 37 | 11 | -10
Cc1ccc(N=c2c([N+](=O)[O-])nn(-c3ccc(Cl)cc3)n2O)cc1C | -8 | 59* | -4 | 2 | 8 | 32
CCOC(=O)Cn1cc(/C=C/[N+](=O)[O-])c2ccccc21 | -8 | -7 | -4 | -9 | -18 | -7
COc1cc(/C=C2/SC(=S)N(Cc3ccccc3)C2=O)ccc1O | 100* | -8 | -1 | 6 | 31 | 31
Cc1ccc(-n2ncc(C(=O)Nc3cc(Cl)cc(Cl)c3)c2C2CCNCC2)cc1C | nt | 55* | nt | nt | nt | 19
CCOC(=O)N1CCN(C(=O)c2oc3ccc(S(=O)(=O)N4CCCCCC4)cc3c2C)CC1 | -4 | 65* | 8 | -3 | 10 | -5
CC(C)[C@H](NC(=O)c1ccccc1)C(=O)NCCc1ccccc1 | -7 | -7 | 3 | 9 | 15 | -25
Oc1cc2c(cc1CN1CCc3ccccc3C1)OCO2 | -1 | -12 | -9 | -11 | 7 | -11
CCOC(=O)C1CCN(C(=O)c2cccc(S(=O)(=O)Nc3ccc(C)cc3C)c2)CC1 | -12 | 22 | -3 | -9 | 3 | 13
COc1c(Cl)cc(Cl)cc1C(=O)Nc1ccc(CN2CCCCC2)cc1 | 72 | 56* | -2 | 6 | 2 | 1
S=C1SCN(CC2CC2)CN1CC1CC1 | -6 | 7 | 3 | 20 | 25 | 6
CCN1CCN(CCCNC(=O)C2c3ccccc3C(=O)N(C)C2c2ccc(OC)cc2)CC1 (configuration not stated) | -17 | -8 | 9 | 20 | 8 | 8
CCOC(=O)c1c(NC(=O)CC(C)C)sc(C(C)=O)c1C | -10 | 17 | nt | 17 | 23 | -2
CCOC(=O)c1nc(Nc2ccc(Nc3ccccc3)cc2)c2ccccc2n1 | nt | 16 | nt | nt | nt | 27
COc1cccc2[nH]c3ccccc3c(=O)c12 | -23 | 8 | -6 | 23 | 22 | 4
CC(=O)c1cccc(N2C(=O)CC(N3CCN(S(=O)(=O)c4ccc(Cl)cc4)CC3)C2=O)c1 (configuration not stated) | nt | nt | -6 | -5 | 8 | nt
CCOC(=O)CSc1nc2sc3c(c2c(=O)n1-c1ccc(OCC)cc1)CCN(C)C3 | -15 | 41 | -1 | 1 | 4 | 26
COC(=O)Cn1c(=NC(=O)c2ccc(Cl)s2)sc2cc(C)ccc21 | -18 | 13 | -1 | 11 | 20 | -17
C[C@@H](CSc1ccccc1)CN1CC[C@H](O)CCC1=O | -5 | -1 | -3 | -1 | -1 | -4
Cc1c(C(=O)Nc2ccc(Cl)cc2)c2ccccn2c1C(=O)c1ccc([N+](=O)[O-])cc1 | -3 | 66* | 0 | 15 | 10 | 27
CN(c1ccccc1)c1ccc(/C=C/[N+](=O)[O-])cc1 | -1 | 33 | 89* | nt | nt | 18
C=CCc1cccc(/C=N/NC(=O)C[n+]2ccccc2)c1O | 73 | -9 | 54 | 7 | 27 | 60
CSc1ccc(/C=C/C(=O)Nc2ccccc2)cc1 | 38 | nt | 1 | -74 | 32 | 119*
N#Cc1c(N2CCN(C(=O)c3ccccc3Cl)CC2)nc(-c2ccccc2)c2c1CCCC2 | 27 | 57* | 49 | 4 | 13 | 14
CCCOc1ccc(/C=N/NC(=S)Nc2ccccc2[N+](=O)[O-])c(O)c1 | 89* | 8 | 108* | nt | nt | 34
SMILES | CSC inhib | T cruzi repl | Beta cell apopt | Mdm2-MdmX inh | NLRP3 yeast inh | Calb FLC
COc1cc(C(=O)NC(=S)NNC(=O)c2cnccn2)cc(OC)c1OC | 36 | -18 | 82* | 49 | 12 | 38
Cc1ccc(CNS(=O)(=O)c2ccc(-c3cnc(C4CC4)o3)cc2)cc1 | 16 | -15 | -6 | 13 | 17 | 9
CCOC(=O)C1(Cc2ccccc2C(F)(F)F)CCN(C(C)CCn2cccn2)CC1 (configuration not stated) | -3 | 68* | -1 | 3 | 12 | -3
COc1ccc(-c2ccc(N(C)C)cc2)cc1[C@H]1[C@@H]2C=CCC[C@@]2(C)C(=O)N1Cc1ccccc1 | 49 | 34 | 4 | 37 | 6 | 3
CN1CCc2c(sc(NC(=O)c3cc4cc([N+](=O)[O-])ccc4s3)c2C(N)=O)C1 | nt | 69* | nt | nt | nt | 97*
CCOC(=O)c1cnc(-n2nc(C)cc2C)nc1NCCc1ccccc1 | -16 | 55* | 57 | 16 | 15 | 3
CCCCn1c(=O)[nH]c(=O)c2c(C(=O)OCC)cc(-c3cccs3)nc21 | -3 | 21 | 3 | 27 | 8 | 51
Cc1ccc2c(C(=O)CN3CCSCC3)c(C)[nH]c2c1 | nt | nt | 3 | 18 | 22 | -7
CC(C)C[C@H](NC(=O)OC(C)(C)C)C(=O)N/N=C/C1=Cc2ccccc2OC1C (some centres not stated) | nt | 69* | 19 | -2 | 16 | 5
COc1ccc(-c2cc(C(=O)NNC(=S)NC(=O)c3c(-c4ccccc4)noc3C)[nH]n2)cc1 | 23 | 4 | 11 | 18 | 13 | 81*
CC(C)Oc1ccc(C(=O)Nc2ccccc2N2CCCC2)cc1 | 65 | 20 | -2 | 25 | 4 | -3
COc1ccc(-c2sc3cc4c(cc3c2-c2ccc(OCCN3CCOCC3)cc2)OCO4)cc1 | 125* | nt | 8 | 17 | -9 | nt
CCOc1cccc(-c2nc(C(N)=O)c3[nH]c(=O)n(-c4cccc(Cl)c4)c3n2)c1O | 0 | 6 | -1 | -9 | -8 | 3
CN(C)c1ccc(P(=O)(Nc2ccccc2)N2CCOCC2)c(NC(=O)c2cccs2)c1 (configuration not stated) | -20 | 25 | nt | 10 | 26 | -4
O=C(CN1C2CCCC1CC(NC(=O)C1CCCCC1)C2)Nc1ccccc1 (configuration not stated) | 0 | 20 | 6 | 5 | 6 | -16
Cc1cc([N+](=O)[O-])nn1Cc1ccc(C(=O)N/N=C/c2ccc(O)cc2O)cc1 | 117* | -7 | 98* | 50 | -3 | 20
O=C(CN1CCCCCC1)Nc1ccccc1Oc1ccccc1 | 80* | 6 | 2 | 18 | 11 | -2
Cc1c(CCOC(=O)C23CC4(C)CC(C)(CC(C)(C4)C2)C3)sc[n+]1CC(=O)c1ccccc1 | nt | 31 | 22 | 10 | 7 | 113*
